Results taken from ChEMBL document CHEMBL5154715, “Phenolic Lipids Derived from Cashew Nut Shell Liquid to Treat Metabolic Diseases” (J Med Chem, 2022).
Active and inactive are the calls of the source. No cut-off for these calls is given here.

Key:
[1] = Relative bioavailability in C57BL/6 mouse at 100 mg/kg […] by LC-MS/MS analysis; type: ADME, organism-based; settings: in vivo
[2] = Terminal half life in C57BL/6 mouse at 40 mg/kg, ip […] by LC-MS/MS analysis; type: ADME, organism-based; settings: in vivo, read-out: beta t1/2 (converted)
Danio rerio [3] = experiment: In vivo agonist activity at human GFP-tagged PPARalpha in transgenic zebrafish assessed as increase in GFP expression in brain at 0.5 uM measured after 14 hrs by microscopy
[4] = Terminal half life in C57BL/6 mouse at 100 mg/kg, po measured upto 24 hrs by LC-MS/MS analysis; type: ADME, organism-based; settings: in vivo, read-out: beta t1/2 (converted)
Outline: (§1)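 Single oral dose given in peanut butter pellets to WT male C57Bl/6 mice acclimated 7 days to drug-free pellets; n = 4 per time point. Saphenous blood at 0.25–2 h, terminal collection at 4–38 h. Plasma extracted with methanol containing internal standard, LC-MS/MS with negative-ion ESI MRM. Parameters reported as mean ± SEM; Frel is oral vs IP.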

[5] = Cmax in C57BL/6 mouse at 40 mg/kg, ip measured upto 24 hrs by LC-MS/MS analysis; type: ADME, organism-based; design: dose 40 mg/kg, time < 24 hrs, route ip; settings: in vivo
Outline: (§2)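 Single IP dose in 5% DMSO/5% Tween-80/90% saline to WT male C57Bl/6 mice, 7–10 months old; n = 4 per time point. Saphenous sampling at 0.08–0.5 h, then terminal trunk blood at 1–6 h. Plasma extracted with methanol plus internal standard and analyzed by LC-MS/MS; mean ± SEM.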

Danio rerio [6] = experiment: In vivo agonist activity at human GFP-tagged PPARalpha in transgenic zebrafish assessed as increase in GFP expression in yolk sac at 0.5 uM measured after 14 hrs by microscopy
Danio rerio [7] = experiment: In vivo agonist activity at human GFP-tagged PPARalpha in transgenic zebrafish assessed as increase in GFP expression in heart at 0.5 uM measured after 14 hrs by microscopy
[8] = target: T1, Peroxisome proliferator-activated receptor gamma (Mus musculus) (UniProt P37238); experiment: Agonist activity at human PPARgamma in mouse 3T3-L1 cells assessed as induction of Adipoq-mRNA expression at 25 uM incubated for 11 days by quantitative real-time PCR analysis; settings: filed as agonist, time 11.0 day
T1 sequence (whole entry): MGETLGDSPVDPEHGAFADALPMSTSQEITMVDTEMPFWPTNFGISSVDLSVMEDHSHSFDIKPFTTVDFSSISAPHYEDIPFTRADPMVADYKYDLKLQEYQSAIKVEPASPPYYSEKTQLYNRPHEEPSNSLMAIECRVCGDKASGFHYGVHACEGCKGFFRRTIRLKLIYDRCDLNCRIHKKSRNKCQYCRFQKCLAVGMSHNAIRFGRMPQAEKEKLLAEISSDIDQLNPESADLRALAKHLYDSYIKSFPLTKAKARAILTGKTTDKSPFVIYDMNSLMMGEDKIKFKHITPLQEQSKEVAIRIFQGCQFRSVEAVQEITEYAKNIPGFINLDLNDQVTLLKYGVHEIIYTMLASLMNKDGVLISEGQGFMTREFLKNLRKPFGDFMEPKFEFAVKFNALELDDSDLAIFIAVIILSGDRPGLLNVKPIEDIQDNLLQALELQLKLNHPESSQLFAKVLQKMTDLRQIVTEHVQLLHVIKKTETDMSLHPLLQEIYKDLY

[9] = AUC (0 to infinity) in C57BL/6 mouse at 40 mg/kg, ip measured upto 24 hrs by LC-MS/MS analysis; type: ADME, organism-based; design: time < 24 hrs, dose 40 mg/kg, route ip; settings: in vivo; outline: as §2
[10] = Elimination rate constant in C57BL/6 mouse at 40 mg/kg, ip measured upto 24 hrs by LC-MS/MS analysis; type: ADME, organism-based; settings: in vivo; outline: as §2
[11] = Apparent oral clearance in C57BL/6 mouse at 40 mg/kg, ip […] by LC-MS/MS analysis; type: ADME, organism-based; settings: in vivo
[12] = AUC (0 to infinity) in C57BL/6 mouse at 100 mg/kg, po […] by LC-MS/MS analysis; type: ADME, organism-based; design: dose 100 mg/kg, route po; settings: in vivo
Danio rerio [13] = experiment: In vivo agonist activity at human GFP-tagged PPARalpha in transgenic zebrafish assessed as increase in GFP expression in muscle at 0.5 uM measured after 14 hrs by microscopy
[14] = Cmax in C57BL/6 mouse at 100 mg/kg, po measured upto 24 hrs by LC-MS/MS analysis; type: ADME, organism-based; design: time < 24 hrs, dose 100 mg/kg, route po; settings: in vivo; outline: as §1
[15] = Apparent oral clearance in C57BL/6 mouse at 100 mg/kg, po measured upto 24 hrs by LC-MS/MS analysis; type: ADME, organism-based; settings: in vivo; outline: as §1
[16] = target: T1, Peroxisome proliferator-activated receptor gamma (Mus musculus); experiment: Agonist activity at human PPARgamma in mouse 3T3-L1 cells assessed as induction of Glut4 mRNA expression at 25 uM incubated for 11 days by quantitative real-time PCR analysis; settings: filed as agonist, time 11.0 day
Danio rerio [17] = experiment: In vivo agonist activity at human GFP-tagged PPARalpha in transgenic zebrafish assessed as increase in GFP expression in brain at 0.7 uM measured after 14 hrs by microscopy
Danio rerio [18] = experiment: In vivo agonist activity at human GFP-tagged PPARalpha in transgenic zebrafish assessed as increase in GFP expression in heart at 1.5 uM measured after 14 hrs by microscopy
Danio rerio [19] = experiment: In vivo agonist activity at human GFP-tagged PPARalpha in transgenic zebrafish assessed as increase in GFP expression in brain at 1.5 uM measured after 14 hrs by microscopy
Danio rerio [20] = experiment: In vivo agonist activity at human GFP-tagged PPARalpha in transgenic zebrafish assessed as increase in GFP expression in muscle at 1.5 uM measured after 14 hrs by microscopy

CCCCCCCCCCCCCCCc1cccc(OC(C)(C)C(=O)O)c1
bioavailability [1]: 38%
half-life [2]: 4 h
Activity (Danio rerio [3]): Active
half-life [4]: 2.3 h
Cmax [5]: 102 µg/mL
Activity (Danio rerio [6]): Active
Activity (Danio rerio [7]): Active
Activity [8]: Active
AUC(0-inf) [9]: 748 µg·h/mL
k el at 24 h [10]: 4.83e-05 s⁻¹
CL/F [11]: 0.89 mL/min/kg
AUC(0-inf) [12]: 717 µg·h/mL
Activity (Danio rerio [13]): Active
Cmax [14]: 76 µg/mL
CL/F [15]: 2.3 mL/min/kg
Activity [16]: Active

CCCCCC/C=C\CCCCCCCc1cccc(OC(C)(C)C(=O)O)c1
Activity (Danio rerio [17]): Active

CCCCCCCCCCCCCCCc1cccc(OC(C)=O)c1C(=O)O
Activity (Danio rerio [18]): Active
Activity (Danio rerio [19]): Active
Activity (Danio rerio [20]): Active
